The values that follow come from PMC2217202 (The Journal of General Physiology, 2000).

Series [1] deals with T1, AE1 (band 3) protein in human red blood cells (Homo sapiens, UniProt P02730).
T1 sequence (P02730 1-911): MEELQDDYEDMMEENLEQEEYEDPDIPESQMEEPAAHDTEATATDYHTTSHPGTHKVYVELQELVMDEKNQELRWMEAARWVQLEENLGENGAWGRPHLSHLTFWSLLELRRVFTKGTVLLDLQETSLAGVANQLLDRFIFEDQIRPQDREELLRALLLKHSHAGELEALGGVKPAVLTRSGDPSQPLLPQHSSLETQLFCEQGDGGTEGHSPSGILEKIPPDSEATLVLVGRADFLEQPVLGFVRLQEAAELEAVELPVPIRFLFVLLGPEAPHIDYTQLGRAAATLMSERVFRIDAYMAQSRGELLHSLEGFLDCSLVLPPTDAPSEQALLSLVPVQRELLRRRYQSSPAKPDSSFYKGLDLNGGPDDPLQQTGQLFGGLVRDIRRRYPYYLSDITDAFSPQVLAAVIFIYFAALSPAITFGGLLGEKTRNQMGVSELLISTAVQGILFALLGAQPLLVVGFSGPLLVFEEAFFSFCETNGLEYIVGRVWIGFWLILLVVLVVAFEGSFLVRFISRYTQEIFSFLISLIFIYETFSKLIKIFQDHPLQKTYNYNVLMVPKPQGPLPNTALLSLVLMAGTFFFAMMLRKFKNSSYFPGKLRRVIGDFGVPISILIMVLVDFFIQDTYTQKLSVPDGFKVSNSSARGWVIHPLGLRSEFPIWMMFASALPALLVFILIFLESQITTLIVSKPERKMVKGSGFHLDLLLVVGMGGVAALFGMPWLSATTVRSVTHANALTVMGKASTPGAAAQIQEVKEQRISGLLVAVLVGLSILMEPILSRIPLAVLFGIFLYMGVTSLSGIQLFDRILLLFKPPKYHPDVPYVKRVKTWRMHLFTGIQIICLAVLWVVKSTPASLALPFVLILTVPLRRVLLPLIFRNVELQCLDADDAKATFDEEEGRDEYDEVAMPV
Nature of the series: Inhibition of 36Cl exchange flux at 0°C after short exposure to WW781. The class given is cell-based. To be noted: for rate constant for 36Cl exchange, k: 0°C (control 0.0507); for IC50: read-out: K 1W, 0°C. The essentials: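 Human RBCs loaded with 36Cl (10 min, 0°C) without pretreatment, resuspended in ice-cold medium with test compound (0.25-1.5 µM, 1% ethanol); nystatin equalized Cl− for non-150 mM media, citrate-sucrose replacing Cl−. Rapid-filtration samples were taken mostly before 30 s, never after 45 s. k was the slope of ln(P∞−Pt) versus time. Dissociation constants came from nonlinear least-squares single-site fits and Dixon plots.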

The target of series [2] is T1, AE1 (band 3) protein in human red blood cells. The series is described as follows: Inhibition of 36Cl exchange flux at 0°C after equilibration with WW781. The class given is cell-based. The note with it: for IC50: read-out: K eqW, 0°C, mean ± SEM. An outline of the steps:
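Washed human RBCs (150 mM KCl, 20 mM HEPES, 24 mM sucrose, pH 6.9) at 0.25% hematocrit, internal Cl− set by nystatin, pretreated ≥2 min with test compound (1% ethanol), loaded with 36Cl (2-10 µCi/ml, 10 min, 0°C), then efflux into ice-cold medium with the same compound level. In 2 mM Cl− medium, no pretreatment and sampling began ≥4 min. Fit to single-site inhibition.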

Series [3] relates to net Cl^− permeability, PCl. The note with it: ref Freedman and Novak 1983; cited from earlier work.
The subject of series [4] is AE1. The note with it: cells with 150 mM Cl− inside and outside; ref Raha et al. 1993; cited from earlier work.
Series [5] has as its system AE1. The class given is cell-based, human. To be noted: at saturating concentrations of WW781, 150 mM Cl− inside and outside.
For series [6], the system named is AE1. To be noted: ref Knauf et al. 1995; cited from earlier work.

Like-named read-outs stand apart in the source and are kept apart here.

For the molecule `CCCCN1C(=O)C(C=CC=CC=C2C(=O)N(c3ccc(S(=O)(=O)O)cc3)N=C2C)C(=O)N(CCCC)C1=O` [WW781, [3-methyl-1-p-sulfophenyl-5-pyrazolone-(4)]-[1,3-dibutylbarbituric acid]-pentamethine oxonol], the “rate constant for 36Cl exchange, k” value in series [1] (0.25 μM WW781, 150 mM Cl− medium) amounted to 0.0389 s⁻¹; in series [1] (0.5 μM WW781, 150 mM Cl− medium), 0.0316 s⁻¹; in series [1] (1 μM WW781, 150 mM Cl− medium) it was 0.0274 s⁻¹; in series [1] (1.5 μM WW781, 150 mM Cl− medium), 0.0203 s⁻¹. In series [1] (initial binding), the “K 1W,ECl/K 1W,E” value is recorded as 0.73 − 0.74. In addition, the “K 1W,Ei/K 1W,Eo” value in series [1] (initial binding) was 14. Moreover, the IC50 in series [1] ([Cli = o] 20 mM, nystatin-treated cells) worked out at 0.9 ± 0.21 µM; in series [1] ([Cli = o] 150 mM, mean ± SEM) it was 0.59 ± 0.05 µM; in series [1] ([Cli = o] 600 mM, nystatin-treated cells, mean ± SEM), 0.54 ± 0.1 µM; in series [1] ([Cli] = 150, [Clo] = 2 mM, mean ± SEM), 0.14 ± 0.01 µM; in series [2] ([Cli = o] 150 mM), 0.066 ± 0.012 µM; in series [2] ([Cli = o] 600 mM), 0.143 ± 0.029 µM. Moreover, the IC50 in series [2] ([Cli] = 150, [Clo] = 2 mM) turned out to be 0.0055 ± 0.0003 µM. Further, the “K 2/1W,ECl/K 2/1W,E” value in series [2] was 0.12 − 0.15. Moreover, in series [2] (Cl−-loaded forms), the “K 2/1W,ECl” value is recorded as 1.8 − 2.2. Besides, the “K 2/1W,Ei” value in series [2] (Ei form) is given as at most 34. In addition, in series [2] (Eo form of AE1, from K 2/1W,Eo), the “free energy difference ΔG^0 between complex 2 and complex 1” value was -1.82 kcal/mol. Moreover, the “K 1W/K eqW” value was determined as 15.5 in series [2] ([Cli = o] 5 mM); 9.0 in series [2] ([Cli = o] 150 mM); 3.8 in series [2] ([Cli = o] 600 mM); 25.2 in series [2] ([Cli] = 150, [Clo] = 2 mM). For the same molecule, the “slope of K eqW as a function of [Cl−]” value in series [2] (best-fit straight line, [Cli] = [Clo] (Fig. 10)) is 0.00016 ± 0.00004 μM/mM. Moreover, in series [2] (both initial binding and equilibrium association), the “preference for the Eo form of AE1 as compared with the Ei form” value is over 10 fold. Further, the “K eqW,Ei/K eqW,Eo” value in series [2] (equilibrium binding) was at least 12. For the same molecule, the Ki was 0.28 ± 0.07 µM in series [2] (read-out: K eqW,EIi, mean ± SEM of two experiments) and 0.033 to 0.046 µM in series [2] (read-out: K eqW,Ei (minimum value), range over both estimates of K eqW,E). The “effect on net Cl− permeability, PCl” value in series [3] is on record as “increase”. Besides, the “k W-AE1,W•AE1 (backward rate constant, complex 2 to complex 1)” value with AE1 [4] is 0.15 min⁻¹. Further, in the series on AE1 [4], the “k W•AE1,W-AE1 (forward rate constant for formation of complex 2)” value is about 1.1 min⁻¹. For the same molecule, the “half-time for formation of complex 2” value in the series on AE1 [5] is 33 s.

On to `CCCCN1C(=O)C(=CC=CC=CC2C(=O)N(CCCC)C(=O)N(CCCC)C2=O)C(=O)N(CCCC)C1=O` [diBA(5)C4, bis-(1,3-dibutylbarbituric acid)-pentamethine oxonol], for which the “inhibition of the transport system” value in the series with AE1 [6] is given as “most potent known inhibitor”.
